# Data reported in ChEMBL document CHEMBL2029283, “Disubstituted 1,8-dipyrazolcarbazole derivatives as a new type of c-myc G-quadruplex binding ligands” (Bioorg Med Chem, 2012).
# The source made the active and inactive calls. The rule behind the calls is not given here.
# Columns and labels:
# HL-60 = assay: Cytotoxicity against human HL60 cells after 48 hrs by MTT assay; type: functional, cell-based; conditions: HL-60, 48 h
# In short: (§1)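 Cells kept in RPMI-1640 with 10% FBS, seeded at 1.0 × 10^ cells per well and exposed to graded compound for 48 h at 37 °C in 5% CO2. MTT (5 mg/mL solution) was then added for 4 h, formazan dissolved in DMSO, and OD read at 570 nm. Tests were run in triplicate, and IC50 was derived from mean OD versus concentration curves.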
# Nucleic Acid [1] = assay: Binding affinity to c-myc G-quadruplex DNA FPu18T assessed as change in melting temperature at 1 uM by FRET-melting assay; type: nucleic-acid assay
# In short: (§2)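 FRET melting of FAM/TAMRA-labelled oligonucleotides (FPu18T, F21T or duplex F10T), each 0.2 μM, with compound 1.0 μM in 10 mM Tris-HCl pH 7.2 containing KCl. For competition, excess ds26 duplex (3 or 10 μM) was added.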
# Nucleic Acid [2] = assay: Binding affinity to biotinylated-c-myc G-quadruplex DNA FPu18T at 20 uM by SPR assay; type: nucleic-acid assay
# Nucleic Acid [3] = assay: Binding affinity to c-myc G-quadruplex DNA FPu18T assessed as change in melting temperature at 1 uM by FRET-melting assay in presence of excess duplex oligomer ds26; type: nucleic-acid assay; in short: as §2
# Nucleic Acid [4] = assay: Binding affinity to duplex DNA F10T assessed as change in melting temperature at 1 uM by FRET-melting assay; type: nucleic-acid assay; in short: as §2
# Nucleic Acid [5] = assay: Binding affinity to biotinylated-duplex DNA at 20 uM by SPR assay; type: nucleic-acid assay
# Nucleic Acid [6] = assay: Binding affinity to G-quadruplex DNA Pu27 assessed as inhibition of hybridization with complementary strand after 3 mins by PCR-stop assay; type: nucleic-acid assay
# In short: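 Taq polymerase-stop on Pu27 with its complementary strand, each oligomer 10 μM, in 1× PCR buffer with 0.16 mM dNTP, 2.5 U Taq and graded compound. Cycling was 94 °C 3 min, then 30 cycles of 94 °C 30 s, […] 30 s, 72 °C 30 s. Products were run on 15% nondenaturing PAGE in TBE and silver stained. IC50 was taken for inhibition of amplification.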
# ECV-304 = assay: Cytotoxicity against human ECV304 cells after 48 hrs by MTT assay; type: cell-based; conditions: ECV-304, 48 h; in short: as §1
# NCI-H460 = assay: Cytotoxicity against human NCI-H460 cells after 48 hrs by MTT assay; type: functional, cell-based; conditions: NCI-H460, 48 h; in short: as §1
# Nucleic Acid [7] = assay: Binding affinity to human telomeric G-quadruplex DNA F21T assessed as change in melting temperature at 1 uM by FRET-melting assay; type: nucleic-acid assay; in short: as §2
# Nucleic Acid [8] = assay: Binding affinity to biotinylated-telomeric G-quadruplex DNA HTG21 at 20 uM by SPR assay; type: nucleic-acid assay
# HepG2 = assay: Cytotoxicity against human HepG2 cells after 48 hrs by MTT assay; type: functional, cell-based; conditions: HepG2, 48 h; in short: as §1
# Nucleic Acid [9] = assay: Binding affinity to biotinylated-telomeric G-quadruplex DNA HTG21 by SPR assay; type: nucleic-acid assay
# In short: (§3)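 SPR with biotinylated DNA captured to about 1000 RU in flow cells 1 and 2, the third left blank as reference. Running buffer was 50 mM Tris-HCl pH 7.2, 100 mM KCl. Ligand at 0.3125–10 μM was injected for 150 s association and 300 s dissociation at 25 °C, with 1 M NaCl regeneration. Blank-subtracted sensorgrams were fitted with a Langmuir kinetic model.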
# Nucleic Acid [10] = assay: Binding affinity to biotinylated-c-myc G-quadruplex DNA FPu18T by SPR assay; type: nucleic-acid assay; in short: as §3
# Nucleic Acid [11] = assay: Selectivity ratio of Kd for biotinylated-telomeric G-quadruplex DNA HTG21 to Kd for biotinylated-c-myc G-quadruplex DNA FPu18T; type: nucleic-acid assay; in short: as §3
# Nucleic Acid [12] = assay: Binding affinity to c-myc G-quadruplex DNA FPu18T assessed as change in CD spectra at 25 uM by CD spectrophotometric analysis in presence of 100 mM K+ ions; type: nucleic-acid assay
# In short: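 CD spectra of Pu18 (5 μM) with ligand at 25 μM in 10 mM Tris-HCl pH 7.2 plus 100 mM KCl. Samples were heated to 95 °C, slowly cooled and held at 4 °C for ≥6 h. Spectra were recorded over 220–450 nm with 1 nm bandwidth and 0.5 s per point, averaging two scans.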
# CA46 = assay: Decrease in c-myc expression in promoter element P1 and P2-deficient human CA46 cells by RT-PCR analysis; type: functional, cell-based
# In short: (§4)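 Ramos or CA46 cells were seeded at 100,000 per well and treated for 4 days with 1, 2.5, 5 or 10 μM compound or DMSO. Total RNA was extracted in Redzol and reverse-transcribed with oligo dT18 at 42 °C for 1 h. c-myc (91 bp) and β-actin (541 bp) were PCR-amplified and run on 1% agarose. Densitometry values were normalized to β-actin.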
# Nucleic Acid [13] = assay: Binding affinity to c-myc G-quadruplex DNA FPu18T assessed as conformational changes at 25 uM by CD spectrophotometric analysis in absence of K+ ions; type: nucleic-acid assay
# In short: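 CD spectra of Pu18 (5 μM) with ligand at 25 μM in 10 mM Tris-HCl pH 7.2 with no KCl. Samples were annealed from 95 °C and held at 4 °C for ≥6 h. Spectra were recorded over 220–450 nm with 1 nm bandwidth, averaging two scans.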
# Ramos [14] = assay: Suppression of c-myc mRNA level in human Ramos cells expressing NHE III1 at 10 uM by RT-PCR analysis; type: functional, cell-based; in short: as §4
# Ramos [15] = assay: Decrease in c-myc expression in human Ramos cells expressing NHE III1 at 2.5 uM by RT-PCR analysis; type: functional, cell-based; in short: as §4
ΔTm (Nucleic Acid [1]),Activity (Nucleic Acid [2]),Activity (Nucleic Acid [3]),ΔTm (Nucleic Acid [4]),Activity (Nucleic Acid [5]),IC50 (Nucleic Acid [6]),ΔTm (Nucleic Acid [7]),Activity (Nucleic Acid [8]),Kd (Nucleic Acid [9]),Kd (Nucleic Acid [10]),Ratio (Nucleic Acid [11]),Activity (Nucleic Acid [12]),Activity (Nucleic Acid [13]),Compound,IC50 (HL-60),IC50 (ECV-304),IC50 (NCI-H460),IC50 (HepG2),Activity (CA46),Activity (Ramos [14]),Activity (Ramos [15])
7.4 °C,–,Active,0.6 °C,inactive,> 20 µM,3.6 °C,–,6.86 µM,2.03 µM,–,–,–,CCN(CC)CC(=O)Nc1cc(-n2cccn2)c2[nH]c3c(-n4cccn4)cc(NC(=O)CN(CC)CC)cc3c2c1,2 µM,22.8 µM,2.5 µM,3 µM,–,–,–
15.1 °C,–,Active,0.5 °C,inactive,3.6 µM,10.7 °C,–,2.64 µM,0.131 µM,> 20,Active,–,O=C(CCN1CCCC1)Nc1cc(-n2cccn2)c2[nH]c3c(-n4cccn4)cc(NC(=O)CCN4CCCC4)cc3c2c1,2.2 µM,25.2 µM,3.5 µM,4.2 µM,–,–,–
18.1 °C,–,Active,0.3 °C,inactive,6.3 µM,11.9 °C,–,2.59 µM,0.233 µM,–,Active,–,CCN(CC)CCC(=O)Nc1cc(-n2cccn2)c2[nH]c3c(-n4cccn4)cc(NC(=O)CCN(CC)CC)cc3c2c1,1.9 µM,23.3 µM,2.6 µM,2.7 µM,–,–,–

# The next lines start with the compound.
Compound,ΔTm (Nucleic Acid [1]),Activity (Nucleic Acid [2]),Activity (Nucleic Acid [3]),ΔTm (Nucleic Acid [4]),Activity (Nucleic Acid [5]),IC50 (Nucleic Acid [6]),ΔTm (Nucleic Acid [7]),Activity (Nucleic Acid [8]),Kd (Nucleic Acid [9]),Kd (Nucleic Acid [10]),Ratio (Nucleic Acid [11]),Activity (Nucleic Acid [12]),Activity (Nucleic Acid [13]),IC50 (HL-60),IC50 (ECV-304),IC50 (NCI-H460),IC50 (HepG2),Activity (CA46),Activity (Ramos [14]),Activity (Ramos [15])
O=C(CN1CCOCC1)Nc1cc(-n2cccn2)c2[nH]c3c(-n4cccn4)cc(NC(=O)CN4CCOCC4)cc3c2c1,4.4 °C,inactive,Active,0.2 °C,inactive,> 20 µM,1.2 °C,inactive,–,–,–,–,–,3.9 µM,29.3 µM,3.9 µM,6.1 µM,–,–,–
O=C(CN1CCCCC1)Nc1cc(-n2cccn2)c2[nH]c3c(-n4cccn4)cc(NC(=O)CN4CCCCC4)cc3c2c1,5.5 °C,–,Active,0.1 °C,inactive,> 20 µM,4 °C,–,8.07 µM,1.46 µM,–,–,–,2.4 µM,27.3 µM,3.3 µM,5.6 µM,–,–,–
O=C(CCN1CCCCC1)Nc1cc(-n2cccn2)c2[nH]c3c(-n4cccn4)cc(NC(=O)CCN4CCCCC4)cc3c2c1,12.1 °C,–,Active,0.3 °C,inactive,4.9 µM,9.7 °C,–,1.88 µM,0.135 µM,–,Active,Active,1.2 µM,25 µM,2.7 µM,5.1 µM,inactive,Active,Active
O=C(CN1CCCC1)Nc1cc(-n2cccn2)c2[nH]c3c(-n4cccn4)cc(NC(=O)CN4CCCC4)cc3c2c1,9.3 °C,–,Active,0.3 °C,inactive,5.2 µM,6.3 °C,–,2.97 µM,0.694 µM,–,–,–,1.9 µM,22.2 µM,2.7 µM,2.7 µM,–,–,–
O=C(CCN1CCOCC1)Nc1cc(-n2cccn2)c2[nH]c3c(-n4cccn4)cc(NC(=O)CCN4CCOCC4)cc3c2c1,7.3 °C,inactive,Active,0.3 °C,inactive,> 20 µM,4.2 °C,inactive,–,–,–,–,–,1.7 µM,26.2 µM,2.8 µM,6.9 µM,–,–,–
